System: MS2 coat protein
Test: apparent Kd, MS2 coat protein; higher = weaker binding; RNA-MaP array; FMN 200 µM where present
Outline: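 In 100 mM Tris-HCl pH 7.5, 80 mM KCl, 4 mM MgCl2, BSA, DTT, yeast tRNA and Tween-20, SNAP-549-labelled MS2 coat protein was titrated from 0.7 or 1.5 nM, doubling to 3 µM, over designs transcribed by stalled E. coli RNA polymerase on Illumina sequencing-chip clusters. This was done first without ligand, then with ligand held constant. After green signal was normalised to red-channel RNA signal and control-cluster median Fmax, the apparent Kd was taken as the median of filtered per-cluster binding-curve fits.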

[1] = designed as: OFF switch for flavin mononucleotide, no ligand
[2] = ligand present: flavin mononucleotide, designed as: OFF switch for flavin mononucleotide
[3] = designed as: ON switch for flavin mononucleotide, no ligand
[4] = ligand present: flavin mononucleotide, designed as: ON switch for flavin mononucleotide

## UUAUUAGCAGGAUAUAUCCACGACCACAUGAGGAUCACCCAUGUGGCCGCUUGAGGUUGUAUAGAAGGGCUUUAUU
[1]
  apparent Kd: 15.3 nM
[2]
  apparent Kd: 14.6 nM

## UUAUUAGCAGGAUAUAUCCAGGAUUACAUGAGGAUCACCCAUGUGACCGCUUGAGAUUCUAUAGAAGGGCUUUAUU
[1]
  apparent Kd: 29.6 nM
[2]
  apparent Kd: 29.8 nM

## UUAUUAGCAGGAUAUAUCCGGGAUAACAUGAGGAUCACCCAUGUGACCGCUUGAUAUCCUAUAGAAGGGCUUUAUU
[1]
  apparent Kd: 19.9 nM
[2]
  apparent Kd: 31.4 nM

## UUAUUAUAUGAAGGAUAUACUUAACAUGAGGAUCACCCAUGUGGUGUUGUGAGUGAGUGAGUUUAGUAGAAGGUCAAUUCUUUU
[1]
  apparent Kd: 425 nM
[2]
  apparent Kd: 623 nM

## UUAUUAUAUGUAGGAUAUGCAUAUUAUUAUUAUGCAGAAGGACAUGAGGAUCACCCAUGUAUAUUAUUGUUAUAUAUUAUAUAU
[1]
  apparent Kd: 24.8 nM
[2]
  apparent Kd: 39.3 nM

## UUAUUAUAUGUAGGAUAUGCAUAUUGUUGUUAUGCAGAAGGACAUGAGGAUCACCCAUGUAUAUUAUUGUUAUAUAUUGUAUAU
[1]
  apparent Kd: 24.6 nM
[2]
  apparent Kd: 30.5 nM

## UUAUUUAUGUAAGGAUAUCGAUUAUAUACACAUCCGACAUGAGGAUCACCCAUGUUUUAUUUUUUCGAGAAGGUACAUUGUCGG
[3]
  apparent Kd: 76.5 nM
[4]
  apparent Kd: 74.7 nM

## UUAUUUUGUCAAGGAUAUGUAGUAUUGAUUUGAAAACAUGAGGAUCACCCAUGUAUAUGGUGGGAACAGAAGGUGAAUGUUGAA
[1]
  apparent Kd: 311 nM
[2]
  apparent Kd: 290 nM

## UUAUUUUUACAGAAGGUUUAAUAAUAUAUAUGAGAAGGAUAUGUAACAUGAGGAUCACCCAUGUUUCAUCUAUAUGAGGAUCAU
[1]
  apparent Kd: 6.69 nM
[2]
  apparent Kd: 6.32 nM

## UUAUUUUUACAGAAGGUUUAAUAAUAUGUAUGAGAAGGAUAUGUAACAUGAGGAUCACCCAUGUUUUGUCUAUAUGAGGAUCAU
[1]
  apparent Kd: 8.2 nM
[2]
  apparent Kd: 7.9 nM

## UUCAAGGAAGGAUAUCUCGGCCCGGACAUGAGGAUCACCCAUGUUGUUUUUAGAUUCGUGAGAGAAGGUCUUAUAU
[1]
  apparent Kd: 38.8 nM
[2]
  apparent Kd: 26.5 nM

## UUCAUCAAUGAAGGAUAUCUAUGUCCAACAUGAGGAUCACCCAUGUUGAGGAUCACCUAUGUAAAGGAGAAGGUUAAUAUAACU
[3]
  apparent Kd: 6.96 nM
[4]
  apparent Kd: 6.42 nM

## UUCCGGCGUGUAGGAUAUGGAUCCGAUUAGGAUCCAGAAGGACAUGAGGAUCACCCAUGUACAUGUAAACAGUCAUCACCGGAA
[1]
  apparent Kd: 6.09 nM
[2]
  apparent Kd: 7.65 nM

## UUCCGGCGUGUAGGAUAUGGAUCCGAUUAGGAUCCAGAAGGACAUGAGGAUCACCCAUGUACAUGUAAACAGUCAUCACCGGAC
[1]
  apparent Kd: 9.63 nM
[2]
  apparent Kd: 87.3 nM

## UUCCUCAAGUAAGGAUAUACCACGGUAUGCUGAGUAGAAGGUACAUGAGGAUCACCCAUGUGCAUCCCACGAUUGCAUUGGUCA
[1]
  apparent Kd: 30.4 nM
[2]
  apparent Kd: 145 nM

## UUCGAGCCAAGGCUCGCGAGUACACAGGAUAUGAAAAGUCACAUGAGGAUCACCCAUGUCCAAAAUCAGAAGGGUGAGACUAAG
[3]
  apparent Kd: 520 nM
[4]
  apparent Kd: 101 nM

## UUCGCUAAGGUGUAGCGAGACAUGCAAGAAGGGUGAAGAACAUGAGGAUCACCCAUGUAAUCCUUACAGGAUAUUGAUUGACGA
[3]
  apparent Kd: 307 nM
[4]
  apparent Kd: 181 nM

## UUCGGACUAUCAGGAUAUGGUGUAGCCUAGUAAAGGACAUGAGGAUCACCCAUGUACCAUUGGUGCCAGAAGGGAUGAUCCUAC
[3]
  apparent Kd: 141 nM
[4]
  apparent Kd: 55.3 nM

## UUCGGCGCACAGAAGGAUCGGUACAUGAGGAUCACCCAUGUAAGCAAAGAUAGGAUAUGUGGAGCUUACAGGGAAAAUGAACAA
[3]
  apparent Kd: 93.2 nM
[4]
  apparent Kd: 19 nM

## UUCGGCGCAGGAUAUACAGUUUUGUGUUGAAUCGGCGCGGGACAUGAGGAUCACCCAUGUAGAAGGGUGUUGAA
[1]
  apparent Kd: 682 nM
[2]
  apparent Kd: 470 nM

## UUCGUGCAGCUUUGCUGUACGCGUACAUGAGGAUCACCCAUGUAGGAUAUGGUAGGCAUUGCUUACUAGAAGGAUAGUGUGAUC
[1]
  apparent Kd: 124 nM
[2]
  apparent Kd: 32.2 nM

## UUCGUGCAGCUUUGCUGUACGCGUACAUGAGGAUCACCCAUGUAGGAUAUGGUAGGCCAAGCUUACUAGAAGGAUAUAGUGAUC
[1]
  apparent Kd: 95.5 nM
[2]
  apparent Kd: 88.7 nM

## UUCUUGGCAGGAUAUGCUCUCUUAGACAUGAGGAUCACCCAUGUGUUCAUUCUUUCUUUUGCAGAAGGGCCUUAAU
[1]
  apparent Kd: 56.5 nM
[2]
  apparent Kd: 69.9 nM

## UUGAAUUGAAACAUGAGGAUCACCCAUGUGUCAUAAUUGACAUAGGAUAUGCUUAUACUUUUAAAGCAGAAGGAUGACGAUACU
[3]
  apparent Kd: 23.8 nM
[4]
  apparent Kd: 8.8 nM

## UUGACGGCAGGAUAUACAUGAGGAUCACCCAUGUAAAUUUUUCGUUUAACUUGAAUGUGUAGAAGGGCCAAAAC
[1]
  apparent Kd: 22.7 nM
[2]
  apparent Kd: 19.5 nM

## UUGAGGUCAGGAUAUGCAUGGCGGGACUUGCGUCGUGGCGUGCAGAAGGGACAUGAGGAUCACCCAUGUGGAGU
[1]
  apparent Kd: 145 nM
[2]
  apparent Kd: 236 nM

## UUGAUAAGGAGAGGAUAUGGACAUGAGGAUCACCCAUGUACAUGGGAAUAUUUACUGAAUUCUUACUAGAAGGCUUACAUAUUU
[1]
  apparent Kd: 15.7 nM
[2]
  apparent Kd: 13.3 nM

## UUGAUAAGGAGAGGAUAUUGACAUGAGGAUCACCCAUGUACAUGGGAAUAUUUACUGAAUUCUUACGAGAAGGCUUACAUAUUU
[1]
  apparent Kd: 124 nM
[2]
  apparent Kd: 66.7 nM

## UUGAUGUCAUCAGGAUAUAGUAUUUAAGACAUAUAUUUUUUCAAACAUGAGGAUCACCCAUGUCGCUAGAAGGGAUUAUAGAUU
[1]
  apparent Kd: 41 nM
[2]
  apparent Kd: 35.6 nM

## UUGAUUAUACAAGGAUAUCAAUUGUAAUUGAGACUUACAUGAGGAUCACCCAUGUUAAUAUUUUUUGAGAAGGUGUAUUUUCAG
[3]
  apparent Kd: 27.2 nM
[4]
  apparent Kd: 25.4 nM

## UUGAUUAUACAAGGAUAUCUAUUGUAAUUUCGUCUUACAUGAGGAUCACCCAUGUUAAUAUUUUUAGAGAAGGUGUAUUUUCAG
[3]
  apparent Kd: 39.9 nM
[4]
  apparent Kd: 25.9 nM

## UUGCCUCAGAACAUGAGGAUCACCCAUGUGCUGCGGGCAACGUAGGAUAUGAUGGUGCAACACCAUCAGAAGGAUGAUGGUACC
[3]
  apparent Kd: 5.62 nM
[4]
  apparent Kd: 5.45 nM

## UUGCGCUGUCGAGAGGAUAUGCGGUGUUGGACAUGAGGAUCACCCAUGUUAGCGAUUGCUUUACGGUAGAAGGCUCUUCAGCUGC
[3]
  apparent Kd: 78.8 nM
[4]
  apparent Kd: 52.9 nM

## UUGGACGUCGUAGGAAAUGUAGGAUAUUCCUACAUGAGGAUCACCCAUGUUGACAUGGAAGAAGGACAGAAGGACGAUGUCCAU
[3]
  apparent Kd: 517 nM
[4]
  apparent Kd: 11 nM

## UUGGACGUCGUAGGAUAAGUAGGAUAUUCCUACAUGAGGAUCACCCAUGUUGACAUGGAAGAAGGACAGAAGGACGAUGUCCAU
[3]
  apparent Kd: 96.2 nM
[4]
  apparent Kd: 4.48 nM

## UUGGACGUCGUAGGAUAUGUAGGAUACUCCUACAUGAGGAUCACCCAUGUUGACAUGGAGGACGGACAGAAGGACGGUGUCCAU
[3]
  apparent Kd: 60.5 nM
[4]
  apparent Kd: 5.72 nM

## UUGGACGUCGUAGGAUAUGUAGGAUAUUCCAACAUGAGGAUCACCCAUGUUGACAUGGAAGAAGGACAGAAGGACGAUGUCCAU
[3]
  apparent Kd: 4.28 nM
[4]
  apparent Kd: 3.63 nM

## UUGGACGUCGUAGGAUAUGUAGGAUAUUCCUACAUGAGGAUCACCCAUGUUGACAUGGAAGAAGGACAGAAGGGCGAUGUCCAU
[3]
  apparent Kd: 352 nM
[4]
  apparent Kd: 5.27 nM

## UUGGACGUCGUAGGAUAUGUAGGAUAUUCCUACAUGAGGAUCACCCAUGUUGACAUGGAAGAAGGACAGGAGGACGAUGUCCAU
[3]
  apparent Kd: 346 nM
[4]
  apparent Kd: 7.82 nM

## UUGGACGUCGUAGGGUAUGUAGGAUAUUCCUACAUGAGGAUCACCCAUGUUGACAUGGAAGAAGGACAGAAGGACGAUGUCCAU
[3]
  apparent Kd: 106 nM
[4]
  apparent Kd: 4.37 nM

## UUGGACGUCUUAGGAUAUGUAGGAUAUUCCUACAUGAGGAUCACCCAUGUUGACAUGGAAGAAGGACAGAAGGACGAUGUCCAU
[3]
  apparent Kd: 418 nM
[4]
  apparent Kd: 11.2 nM

Source: the EternaBench riboswitch data
